Active and inactive are the calls of the source. No cut-off for these calls is given here.
Columns and labels:
Adenosine receptor A1 [1] = molecular target: T1, Adenosine receptor A1 (Homo sapiens, UniProt P30542); assay: Agonist activity at human Adenosine A1 receptor expressed in yeast cells coexpressed with chimeric GPA1/Galphai1 after 16 hrs by beta galactosidase reporter gene assay; assay type: cell-based
T1 sequence (P30542 whole entry): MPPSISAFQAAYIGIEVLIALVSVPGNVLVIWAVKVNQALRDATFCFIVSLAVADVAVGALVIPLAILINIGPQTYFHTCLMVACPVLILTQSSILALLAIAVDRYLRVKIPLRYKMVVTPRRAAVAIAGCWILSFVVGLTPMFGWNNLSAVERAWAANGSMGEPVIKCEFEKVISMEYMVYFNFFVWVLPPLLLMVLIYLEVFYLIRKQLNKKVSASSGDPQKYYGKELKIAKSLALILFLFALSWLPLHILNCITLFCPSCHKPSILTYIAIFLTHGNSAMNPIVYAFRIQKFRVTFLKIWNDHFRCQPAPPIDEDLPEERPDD

Adenosine receptor A2a [2] = molecular target: T2, Adenosine receptor A2a (Homo sapiens, UniProt P29274); assay: Agonist activity at human Adenosine A2A receptor expressed in yeast cells coexpressed with chimeric GPA1/Galphas after 16 hrs by beta-galactosidase reporter gene assay; assay type: cell-based
T2 sequence (P29274 whole entry): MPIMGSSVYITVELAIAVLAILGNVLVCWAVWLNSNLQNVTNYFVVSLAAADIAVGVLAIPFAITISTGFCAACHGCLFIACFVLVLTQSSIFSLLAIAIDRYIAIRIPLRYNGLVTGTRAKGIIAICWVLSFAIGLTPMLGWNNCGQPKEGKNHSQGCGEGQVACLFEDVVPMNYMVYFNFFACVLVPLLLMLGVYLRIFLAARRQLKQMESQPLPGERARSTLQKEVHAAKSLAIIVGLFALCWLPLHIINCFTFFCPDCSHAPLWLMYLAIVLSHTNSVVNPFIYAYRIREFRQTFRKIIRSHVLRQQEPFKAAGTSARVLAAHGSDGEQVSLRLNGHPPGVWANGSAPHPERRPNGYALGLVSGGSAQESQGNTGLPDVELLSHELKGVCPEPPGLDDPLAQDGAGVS

Adenosine receptor A2b = molecular target: T3, Adenosine receptor A2b (Homo sapiens, UniProt P29275); assay: Agonist activity at human Adenosine A2B receptor expressed in yeast cells coexpressed with chimeric GPA1/Galphas after 16 hrs by beta-galactosidase reporter gene assay; assay type: cell-based
T3 sequence (P29275 whole entry): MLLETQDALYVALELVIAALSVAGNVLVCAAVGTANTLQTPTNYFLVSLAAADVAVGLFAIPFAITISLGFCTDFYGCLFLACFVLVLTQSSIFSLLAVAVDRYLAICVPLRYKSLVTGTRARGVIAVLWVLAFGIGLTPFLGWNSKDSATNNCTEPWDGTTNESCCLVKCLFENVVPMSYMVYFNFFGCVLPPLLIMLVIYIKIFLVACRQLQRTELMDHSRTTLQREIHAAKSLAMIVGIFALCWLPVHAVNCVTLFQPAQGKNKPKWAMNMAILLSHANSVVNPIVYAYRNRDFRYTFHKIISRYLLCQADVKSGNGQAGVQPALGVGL
Outline: (§1)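 Yeast (Δfar1, FUS1-lacZ) express A2BR from the GAPDH promoter alongside Gpa1p/Gαs chimera. The OD600 is 0.02 and compound is added in 1% v/v DMSO for 16 h at 30°C. β-Galactosidase is read with ONPG at OD430, normalised as (OD430−OD620)/OD620. Three-parameter logistic fit gives EC50 and Emax. Data are from 5-8 independent experiments.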

[3] = molecular target: T4, Adenosine receptor A2b (Homo sapiens) (UniProt P29275); assay: Agonist activity at human Adenosine A2B receptor expressed in yeast cells coexpressed with chimeric GPA1/Galphas after 16 hrs by beta-galactosidase reporter gene assay relative to NECA; assay type: cell-based
T4 sequence (whole entry): T3 sequence (P29275 whole entry)
Outline: as §1, with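 “(OD430−OD620)/OD620. […]” for “(OD430−OD620)/OD620.”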

[4] = molecular target: T4, Adenosine receptor A2b (Homo sapiens); assay: Binding affinity to human Adenosine A2B receptor expressed in yeast cells coexpressed with GPA1/Galphas; assay type: cell-based
Outline: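 pKA is derived by non-linear regression of the operational model of agonism applied to 16 h yeast FUS1-lacZ concentration-response data, with A2BR coupled to the GPA1/Gαs chimera.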

Adenosine receptor A1 [5] = molecular target: T1, Adenosine receptor A1; assay: Agonist activity at human Adenosine A1 receptor transfected in CHO-K1 cells assessed as inhibition of forskolin-stimulated cAMP production after 30 mins by multimode microplate reader analysis; assay type: functional, cell-based
Adenosine receptor A3 = molecular target: T5, Adenosine receptor A3 (Homo sapiens, UniProt P0DMS8); assay: Agonist activity at human Adenosine A3 receptor transfected in CHO-K1 cells assessed as inhibition of forskolin-stimulated cAMP production after 30 mins by multimode microplate reader analysis; assay type: functional, cell-based
T5 sequence (P0DMS8 whole entry): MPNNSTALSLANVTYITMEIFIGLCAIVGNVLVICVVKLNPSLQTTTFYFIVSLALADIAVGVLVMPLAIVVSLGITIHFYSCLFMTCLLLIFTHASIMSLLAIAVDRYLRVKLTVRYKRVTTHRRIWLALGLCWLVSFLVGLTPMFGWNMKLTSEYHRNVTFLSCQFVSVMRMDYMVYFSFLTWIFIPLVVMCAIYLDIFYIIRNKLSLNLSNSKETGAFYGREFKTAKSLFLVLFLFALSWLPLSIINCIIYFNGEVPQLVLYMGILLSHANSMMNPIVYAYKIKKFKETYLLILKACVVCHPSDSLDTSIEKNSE
Outline: (§2)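 CHO-K1 cells are transiently transfected with receptor (2 µg DNA, FuGene 6) and harvested at 48 h. They are co-incubated with 10 µM forskolin and ligand (10 pM to 1 µM) for 30 min at room temperature. cAMP is measured by LANCE kit. Data are expressed as % of the 10 µM forskolin response.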

[6] = molecular target: T6, Adenosine receptor A3 (Homo sapiens) (UniProt P0DMS8); assay: Agonist activity at human Adenosine A3 receptor transfected in CHO-K1 cells assessed as inhibition of forskolin-stimulated cAMP production after 30 mins by multimode microplate reader analysis relative to total forskolin; assay type: functional, cell-based; design: concentration or dose not given beside the values
T6 sequence (whole entry): T5 sequence (P0DMS8 whole entry)
Outline: as §2, with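 “h. Cells are resuspended in PBS with 0.1% BSA and 25 µM rolipram, at 2500 cells/well.” for “h.”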

[7] = molecular target: T7, Adenosine receptor A1 (Homo sapiens) (UniProt P30542)
T7 sequence (whole entry): T1 sequence (P30542 whole entry)

Adenosine receptor A2a [8] = molecular target: T2, Adenosine receptor A2a
[9] = molecular target: T7, Adenosine receptor A1 (Homo sapiens); remark: listed apart in the source
Adenosine receptor A2a [10] = molecular target: T2, Adenosine receptor A2a; remark: listed apart in the source
[11] = molecular target: T4, Adenosine receptor A2b (Homo sapiens)
[12] = molecular target: T7, Adenosine receptor A1 (Homo sapiens); assay: Agonist activity at human Adenosine A1 receptor expressed in yeast cells coexpressed with chimeric GPA1/Galphai1 at 100 uM after 16 hrs by beta galactosidase reporter gene assay; assay type: cell-based
Outline: (§3)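 Human receptor expressed from GAPDH promoter (p426-GPD) in Δfar1 FUS1-lacZ yeast with Gpa1p(1-467) carrying the 5 C-terminal Gα residues. Cells are grown overnight in SD-URA at 30°C, diluted 1:10 and grown 8 h. They are set to OD600 0.02 and given compound at 1% v/v DMSO for 16 h at 30°C. A2A strain is grown in SD-URA-HIS, with 5 mM 3-amino-triazole in treatment media. Read-out: ONPG, (OD430−OD620)/OD620.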

Adenosine receptor A2a [13] = molecular target: T2, Adenosine receptor A2a; assay: Agonist activity at human Adenosine A2A receptor expressed in yeast cells coexpressed with chimeric GPA1/Galphas at 100 uM after 16 hrs by beta-galactosidase reporter gene assay; assay type: cell-based; outline: as §3
[14] = molecular target: T4, Adenosine receptor A2b (Homo sapiens); assay: Agonist activity at human Adenosine A2B receptor expressed in yeast cells coexpressed with chimeric GPA1/Galphas at 100 µM after 16 hrs by beta-galactosidase reporter gene assay; assay type: cell-based
Outline: as §1, with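 “(OD430−OD620)/OD620. […]” for “(OD430−OD620)/OD620.”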

Adenosine receptor A1 [15] = molecular target: T1, Adenosine receptor A1; assay: Competitive antagonist activity at human Adenosine A1 receptor expressed in yeast cells after 16 hrs by LacZ reporter gene assay; assay type: cell-based; conditions: read-out: pA2 (converted)
Adenosine receptor A1 [16] = molecular target: T1, Adenosine receptor A1; assay: Displacement of [3H]CPX from human Adenosine A1 receptor expressed in DDT1MF-2 cells; assay type: cell-based
Adenosine receptor A1 [17] = molecular target: T1, Adenosine receptor A1; assay: Displacement of [3H]CPX from human Adenosine A1 receptor expressed in CHO cells; assay type: cell-based

| Compound | EC50 (Adenosine receptor A1 [1]) [nM] | EC50 (Adenosine receptor A2a [2]) [nM] | EC50 (Adenosine receptor A2b) [nM] | Emax [3] [%] | pKA [4] | IC50 (Adenosine receptor A1 [5]) [nM] | IC50 (Adenosine receptor A3) [nM] | Activity [6] [%] | pKA [7] | pKA (Adenosine receptor A2a [8]) | log(activity) [9] | log(activity) (Adenosine receptor A2a [10]) | log(activity) [11] | Activity [12] | Activity (Adenosine receptor A2a [13]) | Activity [14] | Kb (Adenosine receptor A1 [15]) [nM] | Ki (Adenosine receptor A1 [16]) [nM] | Ki (Adenosine receptor A1 [17]) [nM] |
| --- | --- | --- | --- | --- | --- | --- | --- | --- | --- | --- | --- | --- | --- | --- | --- | --- | --- | --- | --- |
| CCNC(=O)[C@H]1O[C@@H](n2cnc3c(N[C@@H]4CCC[C@H]4OCc4ccccc4)ncnc32)[C@H](O)[C@@H]1O | 1000 | 15800 | 126000 | 32.2 | 3.5 | 0.0295 | 269 | -38 | 4.3 | 3.9 | 1.6 | 0.5 | 0.1 | – | – | – | – | – | – |
| O[C@@H]1[C@H](O)[C@@H](CSc2ccccc2F)O[C@H]1n1cnc2c(N[C@@H]3CCC[C@H]3OCc3ccccc3)ncnc21 | – | – | – | – | inactive | – | – | – | inactive | inactive | – | – | – | inactive | inactive | inactive | 398 | – | – |
| O[C@@H]1[C@H](O)[C@@H](CSc2ccccc2F)O[C@H]1n1cnc2c(N[C@@H]3CCC[C@H]3O)ncnc21 [GS-9667] | – | – | – | – | inactive | – | – | – | inactive | inactive | – | – | – | inactive | inactive | inactive | 5010 | 113 | 1100 |
